Shown are actives, neighbours in structure and some others; about 2.5% of the full set was active somewhere.
HGIII-sPLA2 inh = human group III sPLA2 inhibitors, primary screen, biochemical, QFRET, BODIPY PC-A2 liposome substrate | Group 3 secretory phospholipase A2 (Homo sapiens), Q9NZ20 | QFRET BODIPY PC-A2 liposome hydrolysis, fluorescence | inhibition, % at 12.2 µM | 370,000 compounds, 0.56% hits | AID 743126, 2013;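 active = inhibition above mean plus 3 SD of compounds lying within the high and low control bounds, cut at about 19% in these data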;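 note: 0% = median of test compound wells and 100% = no enzyme DMSO wells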
MC4R antag cAMP = MC4R antagonists of cAMP signaling, primary screen, cell-based, TR-FRET, antagonist arm of biased-ligand search; Melanocortin receptor 4 (Homo sapiens), P32245; inhibition, % at 6.5 µM; 360,000 compounds, 0.48% hits; AID 540295, 2011; MC4R-expressing cells, MTII-stimulated cAMP, LANCE TR-FRET;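 active = inhibition above its plate's cutoff, the mean of tested wells on that plate plus 3 SD, cut at about 29% in these data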;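 note: 0% = Melanotan II alone and 100% = Melanotan II plus saturating MCL0020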
Target sequence (P32245 whole entry, looked up): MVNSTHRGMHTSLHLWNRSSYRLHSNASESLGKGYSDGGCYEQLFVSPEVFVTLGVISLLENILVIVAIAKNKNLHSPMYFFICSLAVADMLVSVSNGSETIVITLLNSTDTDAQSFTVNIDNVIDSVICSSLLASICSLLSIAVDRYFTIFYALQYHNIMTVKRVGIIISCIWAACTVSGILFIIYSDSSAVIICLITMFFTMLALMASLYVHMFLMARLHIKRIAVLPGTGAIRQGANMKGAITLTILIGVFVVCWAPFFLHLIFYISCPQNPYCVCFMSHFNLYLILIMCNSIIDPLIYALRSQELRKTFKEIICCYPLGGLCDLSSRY
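material = U2OS cells stably expressing human melanocortin 4 receptor (MC4R) | also added = Melanotan II challenge | dosing = single nominal compound dose of 6.5 µM | detection = TR-FRET with Eu-cAMP and labeled anti-cAMP, 671 nm | replication = singlicate | timing = compound 30 min, challenge 1 h, detection 1 h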
NTR1 agonist = agonists of human NTR1, primary screen, imaging, U2OS cells, beta-arrestin-GFP, high content | NTR1-U2OS beta-arrestin-GFP spot imaging, agonist mode | activation, % at 20 µM | 330,000 compounds, 0.17% hits | AID 493036, 2011;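 active = activation at or above 40% of the spot to cytoplasm intensity ratio, with at least 20 cells analyzed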;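 note: 0% = DMSO without peptide and 100% = 100 nM NTR1 peptide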
Granule exo inh = LAMP-1 surface exposure blockers, TALL-104 cells – cell-based, flow cytometry, MLPCN library, primary screen; TALL-104 LAMP-1 surface exposure; cells stimulated with thapsigargin and PMA; inhibition, % at 10 µM; 360,000 compounds, 0.66% hits;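 active = inhibition above about 55%, limit read from the data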
Bfl-1 A1 inh = caspase 3/7 activation in MEF A1-2A-BIM cells, primary screen, A1 inhibitor project, cell-based, luminescence, HTS. Caspase-Glo 3/7 luminescence, 3 h; percent of clofoctol response, vehicle zero. caspase activation, % (test concentration not listed). 330,000 compounds, 0.066% hits;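 active = over half of replicate activation scores above 10%, or exactly half above 10 with the replicate mean above 10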
MC4R barr agon = MC4R agonists recruiting beta-arrestin, primary screen, cell-based, luminescence, agonist arm of biased-ligand search. Melanocortin receptor 4 (Homo sapiens), P32245. U2OS MC4R beta-arrestin complementation; percent of melanotan II response, DMSO zero. activation, % at 8.9 µM. 360,000 compounds, 0.98% hits;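 active = activation above a per-plate cutoff, the mean activation of sample wells on that plate plus 3 SD, cut at about 8% in these data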
MC4R barr ag = MC4R beta-arrestin agonists, retest, confirmation, cell-based, luminescence, U2OS | 2,400 compounds, 31% hits | U2OS MC4R beta-arrestin recruitment; scaled DMSO 0%, Melanotan II 100% | activation, % at 8.9 µM | shares compounds with MC4R barr agon;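 active = mean activation across replicates above the hit cutoff set in the earlier primary screen, cut at about 8% in these data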
MOR-DOR barr ag = agonists of MOR-DOR heterodimerization, counter-screen for MC4R biased agonist project, cell-based, luminescence. shares compounds with MC4R barr agon. U2OS PathHunter beta-arrestin, beta-gal luminescence; percent of deltorphin B response, DMSO zero. activation, % at 9.2 µM. 2,400 compounds, 5.8% hits;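 active = mean activation across replicates exceeds the hit threshold derived in the earlier primary screen, cut at about 18% in these data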;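 note: 100% = deltorphin B at 0.9 µM final and 0% = DMSO alone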
Active calls of the source: *; / = no result given.

SMILES	HGIII-sPLA2 inh	MC4R antag cAMP	NTR1 agonist	Granule exo inh	Bfl-1 A1 inh	MC4R barr agon	MC4R barr ag	MOR-DOR barr ag
CCOC(=O)Cn1c(=NC(=O)c2cccs2)sc2cc(C(=O)OC)ccc21	10	4	-1	2	-1	1	/	/
CCOc1ccc(-n2c(SCC(=O)Nc3ccc(Br)cc3)nc3n[nH]c(C)c3c2=N)cc1	1	2	2	-4	8.4*	17*	4	9
C1CCC(C(CC2CCCCN2)C2CCCCC2)CC1 (stereo unspecified)	-4	14	25	19	1	11*	12*	13
COc1ccc(OCC(=O)Nc2cccc(NC(=O)COc3ccc(OC)cc3)n2)cc1	7	1	4	-6	-5	13*	5	26*
Cc1ccc2nc(N(CCN(C)C)C(=O)/C=C/c3cccs3)sc2c1	-18	-18	7	56*	-1	16*	6	4
CCCCNC(=O)C[C@H]1C[C@@]2(C(=O)OC)C(=C[C@H](C(C)C)O[C@@H]2C2CC2)N(Cc2ccc3c(c2)OCO3)C1=O	-2	/	/	/	/	/	/	/
CCCCCCCCCCCC1N=C(N)NC(CCCO)=C1C(=O)OC (stereo unspecified)	9	7	/	-12	/	12*	26*	5
Cc1cccc2cc(COC(=O)c3cccs3)c(=O)[nH]c12	-3	9	4	2	0	23*	1	4
CCc1ccc(CCC(=O)Nc2ncc(Cc3ccccc3Cl)s2)o1	-17	-27	0	2	2	18*	25*	13
CC1CCCN(C(=O)Nc2ccc([N+](=O)[O-])cc2)C1 (stereo unspecified)	2	/	/	/	/	/	/	/
O=C(NCc1ccccc1Cl)O[C@H]1CC[C@@]23CCCN2C(=O)CCC[C@H]3C1	-3	/	/	/	/	/	/	/
CCCN(CC1CC1)C(=O)CNc1nnnn1-c1ccccc1	1	/	/	/	/	/	/	/
C/C=C/C(=O)Nc1nnc(-c2ccccc2C)s1	5	19	4	1	0	19*	1	6
CCOc1ccc2nc3cc(NCc4ccc(OC)cc4)ccc3c(N)c2c1	/	19	1	34	0	13*	15*	15
Cc1cccc(NC(=O)c2nc[nH]c2C(=O)NCCCCCNC(=O)OC(C)(C)C)c1	-4	6	19	13	-2	9.7*	-3	9
O=C(CN(Cc1ccccc1)S(=O)(=O)c1cccc(C(F)(F)F)c1)NC1CCCCC1	12	4	3	2	1	12*	0	5
COc1ccc(NC(=O)c2cc(-c3cc(C)c(C)cc3O)n[nH]2)c(OC)c1	-8	2	1	6	0	15*	3	6
Cc1ccc(SCC(=O)Nc2ccc(C(=O)Nc3ccc(O)cc3)cc2)cc1	-3	-5	0	-3	0	11*	1	1
Cc1ccc(C2(C)NC(=O)N(CC(=O)N(Cc3ccccc3)C(C)(C)C)C2=O)cc1 (stereo unspecified)	-4	6	1	-3	0	1	/	/
COC(=O)C1CN(Cc2cn(CCC3OCCO3)nn2)CCS(=O)(=O)N1Cc1ccc(C)cc1 (stereo unspecified)	6	/	/	/	/	/	/	/
Cc1ccc(Sc2c(O)c3ccccc3n(C)c2=O)cc1	-5	12	/	4	/	1	/	/

High-throughput results (PubChem)
